PGC1a Ac signal – raises PGC1a acetylation signal in U2OS cells; U2OS PGC1a acetylation AlphaScreen, overnight; activation, % at 15.6 µM; 350,000 compounds, 0.21% hits;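 active means every replicate reaching activation of at least 50%, whatever the mean replicate activation; inconclusive means replicates that disagree or another doubt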;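 further: hits raise the AlphaScreen acetylation signal above neutral controls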
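System: Flag-PGC1a/GCN5 U2OS cells | Quantity: 7000 cells/well | Times: Overnight compound treatment, 37 °C | Measured by: AlphaScreen proximity luminescence, anti-acetyl-lysine antibody | Dosing: One concentration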
G6PC hep suppr – hepatocyte G6PC expression change via PGC-1a acetylation activation | primary mouse hepatocytes, G6PC mRNA qPCR, forskolin | shares compounds with PGC1a Ac signal | 240 tested, under 10 active | G6PC suppression (normalized activity, % of positive control; higher = more suppression), % at 26 µM | AID 743463;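 active means dose curves showing G6PC suppression whose half-maximal dose is at most twice the top valid dose; inconclusive means flat curves with moderate negative activity, or unreliable fits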;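 further: G6PC expression relative to GAPDH housekeeping gene as delta delta Ct; 0% = median of neutral control wells and 100% = median of positive control wells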
PCK1 hep suppr – PGC-1a acetylation activator altering hepatocyte PCK1 expression | shares compounds with PGC1a Ac signal | primary mouse hepatocytes, PCK1 mRNA qPCR, forskolin-stimulated | PCK1 expression decrease, unspecified at 26 µM | 230 tested, under 10 active | AID 743465;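 active means compounds lowering PCK1 expression whose fitted half-maximal concentration is at most twice the top tested dose; inconclusive means flat fit with moderate opposite-direction effect, or poor fit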;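 further: values are delta delta Ct of PCK1 relative to GAPDH; higher delta delta Ct means lower PCK1 expression so positive values indicate hits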
PGC1a hep suppr – PGC-1a acetylation activators affecting PGC-1a expression in hepatocytes | primary mouse hepatocytes, PGC-1a mRNA qPCR, forskolin; top dose 26 µM | shares compounds with PGC1a Ac signal | max activity (PGC-1a expression decrease), % | 240 tested, under 10 active;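 active means compound lowering PGC-1a expression with fitted half-maximal concentration at most twice its top tested dose; inconclusive means flat curve with moderate opposite-direction effect, or poor fit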;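 further: 0% = neutral control wells median and 100% = positive control wells median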
Active calls of the source: *; i = inactive; ? = inconclusive; / = no result shown. Only a sample is shown.

SMILES | PGC1a Ac signal | G6PC hep suppr | PCK1 hep suppr | PGC1a hep suppr
c1ccc2c(N3CCNCC3)cccc2c1 | -49 | / | / | /
COc1ccccc1OCC(=O)Nc1ccc(Cl)cc1C(=O)c1ccccc1 | ? | 24 | 80 | 58
CCOc1ccccc1N=C1SCCCN1C | -97 | / | / | /
CCOc1ccccc1CNCCc1ccc2c(c1)OCO2 | -40 | / | / | /
CC1CCC[C@H](O)CCCCCc2cc(O)cc(O)c2C(=O)O1 (some centres undefined) | -47 | / | / | /
CC1=NN(c2ccccc2)C(=O)/C1=C/c1c(O)[nH]c(=O)[nH]c1=O | -49 | / | / | /
Cc1cccc(C)c1-n1nnnc1C(c1ccccc1OC(F)(F)F)N1CCC(n2c(=O)[nH]c3ccccc32)CC1 (centres undefined) | 61* | i | 1187 | 136
O=C1CN=C(c2ccccc2)c2cc([N+](=O)[O-])ccc2N1 | -46 | / | / | /

Assay outcomes deposited in PubChem by Broad Institute.
